ChEMBL document CHEMBL4229342, “Synthesis of novel proxyphylline derivatives with dual Anti-Candida albicans and anticancer activity” (Eur J Med Chem, 2018)

How the values were obtained:
Type in all cases: functional
[1] = tested on: Candida albicans; test: Growth inhibition of Candida albicans ATCC 90028 at 0.0313 ug/ml incubated for 4 hrs at 35 degC by broth microdilution method relative to control; settings: ATCC 90028, 4 h, read-out: GI
[2] = tested on: Candida albicans; test: Fungicidal activity against Candida albicans ATCC 90028 assessed as log reduction in cell viability at 16 ug/ml after 48 hrs at 35 degC
Method in brief: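 MFC assay on C. albicans ATCC 90028 following M27-A3, at the molar equivalent of 16 µg/mL. CFU of treated cells were compared with CFU of the untreated inoculum. Activity is given as lg R = lg CFU/mL control − lg CFU/mL treated, and lg R ≥3 was defined as fungicidal. Values are means of two independent experiments.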

[3] = tested on: Candida albicans; test: Growth inhibition of Candida albicans ATCC 90028 at 16 ug/ml incubated for 18 hrs at 35 degC by broth microdilution method relative to control; settings: ATCC 90028, 18 h, read-out: GI
[4] = tested on: CCRF-CEM; test: Antiproliferative activity against human CCRF-CEM cells assessed as cell viability at 50 uM after 72 hrs by MTT assay; settings: read-out: Activity
Method in brief: (§1)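 MTT viability assay in CCRF-CEM and MCF-7 cells after 72 h exposure at 25, 50, 100 and 200 µM. Results are relative to control cells without inhibitor in 0.5% DMSO. Done in triplicate; values are means ± SD of three independent experiments.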

[5] = tested on: Candida albicans; test: Growth inhibition of Candida albicans ATCC 90028 at 0.125 ug/ml incubated for 4 hrs at 35 degC by broth microdilution method relative to control; settings: ATCC 90028, 4 h, read-out: GI
[6] = tested on: Candida albicans; test: Growth inhibition of Candida albicans ATCC 90028 at 1 ug/ml incubated for 18 hrs at 35 degC by broth microdilution method relative to control; settings: ATCC 90028, 18 h, read-out: GI
[7] = tested on: Candida albicans; test: Growth inhibition of Candida albicans ATCC 90028 at 8 ug/ml incubated for 48 hrs at 35 degC by broth microdilution method relative to control; settings: ATCC 90028, 48 h, read-out: GI
[8] = tested on: Candida albicans; test: Growth inhibition of Candida albicans ATCC 90028 at 0.125 ug/ml incubated for 18 hrs at 35 degC by broth microdilution method relative to control; settings: ATCC 90028, 18 h, read-out: GI
[9] = tested on: Candida albicans; test: Growth inhibition of Candida albicans ATCC 90028 at 2 ug/ml incubated for 4 hrs at 35 degC by broth microdilution method relative to control; settings: ATCC 90028, 4 h, read-out: GI
[10] = tested on: MCF7; test: Antiproliferative activity against human MCF7 cells assessed as cell viability at 50 uM after 72 hrs by MTT assay; settings: MCF7, 72 h, read-out: Activity; method in brief: as §1
[11] = tested on: MCF7; test: Antiproliferative activity against human MCF7 cells assessed as cell viability at 200 uM after 72 hrs by MTT assay; settings: MCF7, 72 h, read-out: Activity; method in brief: as §1
[12] = tested on: Candida albicans; test: Growth inhibition of Candida albicans ATCC 90028 at 0.0625 ug/ml incubated for 18 hrs at 35 degC by broth microdilution method relative to control; settings: ATCC 90028, 18 h, read-out: GI
[13] = tested on: Candida albicans; test: Growth inhibition of Candida albicans ATCC 90028 at 0.5 ug/ml incubated for 18 hrs at 35 degC by broth microdilution method relative to control; settings: ATCC 90028, 18 h, read-out: GI
[14] = tested on: Candida albicans; test: Growth inhibition of Candida albicans ATCC 90028 at 0.0313 ug/ml incubated for 18 hrs at 35 degC by broth microdilution method relative to control; settings: ATCC 90028, 18 h, read-out: GI
[15] = tested on: Candida albicans; test: Growth inhibition of Candida albicans ATCC 90028 at 0.5 ug/ml incubated for 4 hrs at 35 degC by broth microdilution method relative to control; settings: ATCC 90028, 4 h, read-out: GI
[16] = tested on: MCF7; test: Antiproliferative activity against human MCF7 cells assessed as cell viability at 100 uM after 72 hrs by MTT assay; settings: MCF7, 72 h, read-out: Activity; method in brief: as §1
[17] = tested on: Candida albicans; test: Growth inhibition of Candida albicans ATCC 90028 at 0.0625 ug/ml incubated for 4 hrs at 35 degC by broth microdilution method relative to control; settings: ATCC 90028, 4 h, read-out: GI
[18] = tested on: CCRF-CEM; test: Antiproliferative activity against human CCRF-CEM cells assessed as cell viability at 200 uM after 72 hrs by MTT assay; settings: read-out: Activity; method in brief: as §1
[19] = tested on: CCRF-CEM; test: Antiproliferative activity against human CCRF-CEM cells assessed as cell viability at 25 uM after 72 hrs by MTT assay; settings: read-out: Activity; method in brief: as §1
[20] = tested on: Candida albicans; test: Growth inhibition of Candida albicans ATCC 90028 at 8 ug/ml incubated for 18 hrs at 35 degC by broth microdilution method relative to control; settings: ATCC 90028, 18 h, read-out: GI
[21] = tested on: MCF7; test: Antiproliferative activity against human MCF7 cells assessed as cell viability at 25 uM after 72 hrs by MTT assay; settings: MCF7, 72 h, read-out: Activity; method in brief: as §1
[22] = tested on: Candida albicans; test: Growth inhibition of Candida albicans ATCC 90028 at 0.25 ug/ml incubated for 18 hrs at 35 degC by broth microdilution method relative to control; settings: ATCC 90028, 18 h, read-out: GI
[23] = tested on: Candida albicans; test: Growth inhibition of Candida albicans ATCC 90028 at 4 ug/ml incubated for 18 hrs at 35 degC by broth microdilution method relative to control; settings: ATCC 90028, 18 h, read-out: GI
[24] = tested on: Candida albicans; test: Growth inhibition of Candida albicans ATCC 90028 at 2 ug/ml incubated for 18 hrs at 35 degC by broth microdilution method relative to control; settings: ATCC 90028, 18 h, read-out: GI
[25] = tested on: Candida albicans; test: Growth inhibition of Candida albicans ATCC 90028 at 1 ug/ml incubated for 4 hrs at 35 degC by broth microdilution method relative to control; settings: ATCC 90028, 4 h, read-out: GI
[26] = tested on: CCRF-CEM; test: Antiproliferative activity against human CCRF-CEM cells assessed as cell viability at 100 uM after 72 hrs by MTT assay; settings: read-out: Activity; method in brief: as §1
[27] = tested on: Candida albicans; test: Growth inhibition of Candida albicans ATCC 90028 at 0.25 ug/ml incubated for 4 hrs at 35 degC by broth microdilution method relative to control; settings: ATCC 90028, 4 h, read-out: GI
[28] = tested on: Candida albicans; test: Growth inhibition of Candida albicans ATCC 90028 at 16 ug/ml incubated for 48 hrs at 35 degC by broth microdilution method relative to control; settings: ATCC 90028, 48 h, read-out: GI
[29] = tested on: Candida albicans; test: Growth inhibition of Candida albicans ATCC 90028 at 8 ug/ml incubated for 4 hrs at 35 degC by broth microdilution method relative to control; settings: ATCC 90028, 4 h, read-out: GI

In the case of `COC(C(=O)OC(C)Cn1cnc2c1c(=O)n(C)c(=O)n2C)c1cccc2ccccc12` (configuration not stated), the inhibition of growth at 0.0313 µg/mL [1] is reported as 99.5%, the “log(activity)” value [2] is reported as 0.5 and the inhibition of growth at 16 µg/mL [3] is reported as 99.8%. The viability at 50 µM [4] was 87.9%, the inhibition of growth at 0.125 µg/mL [5] was 100% and the inhibition of growth at 1 µg/mL [6] was 100%. The inhibition of growth at 8 µg/mL [7] was 99.6%, the inhibition of growth at 0.125 µg/mL [8] was 100% and the inhibition of growth at 2 µg/mL [9] was 99.3%. For the same compound, the viability at 50 µM [10] was 87.7%, the viability at 200 µM [11] was 76.9% and the inhibition of growth at 0.0625 µg/mL [12] was 100%. The inhibition of growth at 0.5 µg/mL [13] was 100%, the inhibition of growth at 0.0313 µg/mL [14] was 100% and the inhibition of growth at 0.5 µg/mL [15] was 99.1%. It also gave a viability at 100 µM [16] of 83.3%, an inhibition of growth at 0.0625 µg/mL [17] of 100% and a viability at 200 µM [18] of 34.6%. The viability at 25 µM [19] was 96.6%, the inhibition of growth at 8 µg/mL [20] was 100% and the viability at 25 µM [21] was 92.6%. It also gave an inhibition of growth at 0.25 µg/mL [22] of 99.9%, an inhibition of growth at 4 µg/mL [23] of 99.5% and an inhibition of growth at 2 µg/mL [24] of 99.9%. For the same compound, the inhibition of growth at 1 µg/mL [25] was 99.3%, the viability at 100 µM [26] was 51.4% and the inhibition of growth at 0.25 µg/mL [27] was 98.9%. It also gave an inhibition of growth at 16 µg/mL [28] of 99.4% and an inhibition of growth at 8 µg/mL [29] of 99%.
With `CC(Cn1cnc2c1c(=O)n(C)c(=O)n2C)OCc1cn(-c2cccc3ccccc23)nn1` (configuration not stated) the inhibition of growth at 0.0313 µg/mL [1] was 99.1%, the “log(activity)” value [2] was 0.5 and the inhibition of growth at 16 µg/mL [3] was 99.6%. It also gave a viability at 50 µM [4] of 67.7%, an inhibition of growth at 0.125 µg/mL [5] of 99.7% and an inhibition of growth at 1 µg/mL [6] of 99.7%. The inhibition of growth at 8 µg/mL [7] was 99.6%, the inhibition of growth at 0.125 µg/mL [8] was 100% and the inhibition of growth at 2 µg/mL [9] was 99.2%. The viability at 50 µM [10] was 91.9%, the viability at 200 µM [11] was 77% and the inhibition of growth at 0.0625 µg/mL [12] was 100%. It also gave an inhibition of growth at 0.5 µg/mL [13] of 99.7%, an inhibition of growth at 0.0313 µg/mL [14] of 99.9% and an inhibition of growth at 0.5 µg/mL [15] of 99.3%. It also gave a viability at 100 µM [16] of 93.3%, an inhibition of growth at 0.0625 µg/mL [17] of 99.8% and a viability at 200 µM [18] of 4.1%. It also gave a viability at 25 µM [19] of 90%, an inhibition of growth at 8 µg/mL [20] of 99.9% and a viability at 25 µM [21] of 93.5%. For the same compound, the inhibition of growth at 0.25 µg/mL [22] was 99.8%, the inhibition of growth at 4 µg/mL [23] was 99.8% and the inhibition of growth at 2 µg/mL [24] was 99.8%. It also gave an inhibition of growth at 1 µg/mL [25] of 99.5%, a viability at 100 µM [26] of 34.2% and an inhibition of growth at 0.25 µg/mL [27] of 99.5%. For the same compound, the inhibition of growth at 16 µg/mL [28] was 99.1% and the inhibition of growth at 8 µg/mL [29] was 99.6%.
In the case of `CC(Cn1cnc2c1c(=O)n(C)c(=O)n2C)OC(=O)C(c1ccccc1)c1ccccc1` (configuration not stated), the inhibition of growth at 0.0313 µg/mL [1] is reported as 99.9%, the “log(activity)” value [2] is reported as 0.1 and the inhibition of growth at 16 µg/mL [3] is reported as 99.9%. For the same compound, the viability at 50 µM [4] was 33.1%, the inhibition of growth at 0.125 µg/mL [5] was 99.8% and the inhibition of growth at 1 µg/mL [6] was 99.6%. It also gave an inhibition of growth at 8 µg/mL [7] of 99.1%, an inhibition of growth at 0.125 µg/mL [8] of 100% and an inhibition of growth at 2 µg/mL [9] of 99.2%. The viability at 50 µM [10] was 75.2%, the viability at 200 µM [11] was 43.5% and the inhibition of growth at 0.0625 µg/mL [12] was 100%. It also gave an inhibition of growth at 0.5 µg/mL [13] of 99.6%, an inhibition of growth at 0.0313 µg/mL [14] of 100% and an inhibition of growth at 0.5 µg/mL [15] of 99.1%. For the same compound, the viability at 100 µM [16] was 67.3%, the inhibition of growth at 0.0625 µg/mL [17] was 99.3% and the viability at 200 µM [18] was 2.5%. It also gave a viability at 25 µM [19] of 84.8%, an inhibition of growth at 8 µg/mL [20] of 99.9% and a viability at 25 µM [21] of 89.5%. The inhibition of growth at 0.25 µg/mL [22] was 99.3%, the inhibition of growth at 4 µg/mL [23] was 100% and the inhibition of growth at 2 µg/mL [24] was 99.8%. It also gave an inhibition of growth at 1 µg/mL [25] of 99.4%, a viability at 100 µM [26] of 30.5% and an inhibition of growth at 0.25 µg/mL [27] of 99.1%. For the same compound, the inhibition of growth at 16 µg/mL [28] was 99.1% and the inhibition of growth at 8 µg/mL [29] was 99.2%.
